The values that follow come from ChEMBL document CHEMBL1139397, “Thiazolidinone CFTR inhibitors with improved water solubility identified by structure-activity analysis” (Bioorg Med Chem, 2008).

Type in all cases: cell-based
Series [1] deals with Cystic fibrosis transmembrane conductance regulator (Homo sapiens, UniProt P13569). Put plainly: Inhibition of human wild type CFTR expressed in rat FRT cells assessed as chloride current by short-circuit current measurements. In outline: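 FRT cells stably expressing human wildtype CFTR were grown on filters to >1,000 Ω·cm2. Basolateral membrane permeabilized with amphotericin B (250 μg/ml, 30 min). Apical Cl− current was measured under a gradient: basolateral 130 mM NaCl buffer, pH 7.3; apical 65 mM NaCl replaced by gluconate. Solutions at 37 °C under 95% O2/5% CO2. CFTR activated with 100 μM CPT-cAMP, then inhibitor added at increasing concentrations. IC50 fitted from concentration-inhibition data.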

Series [2] in a line: Cytotoxicity against rat FRT cells assessed as cell viability at 20 uM after 48 hrs by crystal violet staining. In a few lines:
(§1)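 Confluent FRT monolayers exposed to compound for 2 days. Cells were then washed three times, fixed for 30 min and stained with 0.5% crystal violet for 10 min. Dye was extracted in Sorenson's buffer (0.1 M sodium citrate, 50% ethanol, pH 4.2) and read at 650 nm. Percent staining was taken from 8 replicate wells relative to cell-free blanks and vehicle-treated cells.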

Series [3] is described as follows: Cytotoxicity against rat FRT cells assessed as cell viability at 50 uM after 48 hrs by crystal violet staining. In a few lines: as §1

The structures appear in SMILES notation. Calls of active or inactive are those of the source. The rule behind the calls is not given here.

As to `O=C(O)c1ccccc1/C=C1\SC(=S)N(c2ccc(C(F)(F)F)cc2)C1=O`, the IC50 in series [1] was determined as 20 µM.
For `O=C(O)c1ccc(/C=C2\SC(=S)N(c3ccccc3C(F)(F)F)C2=O)cc1`, the IC50 in series [1] came out at 12 µM.
As to `O=C(O)c1ccc(SC2CC(=O)N(c3cccc(C(F)(F)F)c3)C2=O)cc1` (stereo unspecified), the IC50 in series [1] was found to be 7 µM.
Consider `O=C(O)c1cccc(/C=C2\SC(=S)N(c3ccccc3C(F)(F)F)C2=O)c1`, for which the IC50 in series [1] is 19 µM.
For `O=C1S/C(=C\c2ccc(-c3nn[nH]n3)cc2)C(=O)N1c1cccc(C(F)(F)F)c1`, in series [1], the IC50 came out at 17 µM.
In the case of `O=C(O)c1ccc(/C=C2\SC(=S)N(c3cc(C(F)(F)F)cc(C(F)(F)F)c3)C2=O)cc1`, the IC50 in series [1] was 14 µM.
Consider `O=C1/C(=C/c2ccc(O)c(O)c2)SC(=S)N1c1cccc(C(F)(F)F)c1`, for which, in series [1], the result was inactive.
Turning to `COc1c(Br)cc(/C=C2\SC(=S)N(c3cccc(C(F)(F)F)c3)C2=O)c(O)c1Br`, the result in series [1] was inactive.
For the compound `O=C1/C(=C/c2ccc(O)c(O)c2O)SC(=S)N1c1cccc(C(F)(F)F)c1`, in series [1], the 50% inhibitory concentration (IC50) was 28 µM.
For the compound `COc1cc(Br)ccc1/C=C1\SC(=S)N(c2cccc(C(F)(F)F)c2)C1=O`, the result in series [1] was inactive.
For `O=C1/C(=C/c2ccncc2)SC(=S)N1c1cccc(C(F)(F)F)c1`, the IC50 in series [1] is 28 µM.
As to `O=C(O)c1ccc(-n2cc(-c3cccc(C(F)(F)F)c3)nn2)cc1`, the result in series [1] was inactive.
As to `O=C(O)c1cccc(/C=C2\SC(=S)N(c3ccc(C(F)(F)F)cc3)C2=O)c1`, in series [1], the IC50 stood at 13 µM.
Take `CC(=O)OCOC(=O)c1ccc(/C=C2\SC(=S)N(c3cccc(C(F)(F)F)c3)C2=O)cc1`: the outcome in series [1] was inactive.
Regarding `O=C1/C(=C/c2ccc(O)cc2)SC(=S)N1c1cccc(C(F)(F)F)c1`, the IC50 in series [1] came to 24 µM.
The same measure, in the same setting: then `O=C(O)c1ccc(Nc2nc(-c3cccc(C(F)(F)F)c3)cs2)cc1`, with 28 µM; and `O=C1C(C(=S)Nc2ccc(S(=O)(=O)O)o2)SC(=S)N1c1cccc(C(F)(F)F)c1` (stereo unspecified), with 27 µM.
For `O=C(O)c1ccc(/C=C2\SC(=S)N(c3cccc(C(F)(F)F)c3)C2=O)cc1`, the Activity in series [2] was determined as 86%.
Consider `O=C1/C(=C/c2cc(Br)c(O)c(Br)c2O)SC(=S)N1c1cccc(C(F)(F)F)c1`, for which, in series [1], the IC50 turned out to be 8 µM.
Same read-out and setting: then `O=C(O)c1ccc(NC(=S)C2SC(=S)N(c3cccc(C(F)(F)F)c3)C2=O)cc1` (stereo unspecified), with 9 µM.
For the compound `O=C1/C(=C/c2ccc(S(=O)(=O)O)cc2S(=O)(=O)O)SC(=S)N1c1cccc(C(F)(F)F)c1`, the half-maximal inhibitory concentration (IC50) in series [1] amounted to 50 µM.
Consider `O=C(O)c1cc(/C=C2\SC(=S)N(c3ccc(C(F)(F)F)cc3)C2=O)ccc1O`, for which the half-inhibitory concentration (IC50) in series [1] amounted to 25 µM.
Turning to `O=C(O)c1ccc(NC2=C(Cl)C(=O)N(c3cccc(C(F)(F)F)c3)C2=O)cc1`, in series [1], the half-maximal inhibitory concentration (IC50) is 36 µM.
For `O=C(O)c1ccc(/C=C2\SC(=S)N(c3ccc(F)c(C(F)(F)F)c3)C2=O)cc1`, the IC50 in series [1] worked out at 1.5 µM.
Turning to `O=C(O)c1ccccc1/C=C1\SC(=S)N(c2ccccc2C(F)(F)F)C1=O`, the IC50 in series [1] is 18 µM.
As for `O=C(O)c1cc(Nc2nnc(-c3cccc(C(F)(F)F)c3)s2)ccc1O`, the outcome in series [1] was inactive.
As for `Cc1cccc(N2C(=O)/C(=C/c3ccc(C(=O)O)cc3)SC2=S)c1C`, the IC50 in series [1] was 7 µM.
Regarding `O=C(O)c1ccc(-n2cc(-c3ccc(C(F)(F)F)cc3)nn2)cc1`, the outcome in series [1] was inactive.
With `O=C(O)c1ccc(/C=C2\SC(=S)N(c3cc(C(F)(F)F)ccc3Cl)C2=O)cc1`, in series [1], the IC50 came to 20 µM.
The same measure, in the same setting: next, `O=C(O)c1ccc(CC2SC(=S)N(c3cccc(C(F)(F)F)c3)C2=O)cc1` (stereo unspecified): 27 µM.
As to `O=C(NCCO)c1ccc(/C=C2\SC(=S)N(c3cccc(C(F)(F)F)c3)C2=O)cc1`, the outcome in series [1] was inactive.
With `Cc1cccc(N2C(=O)/C(=C/c3ccc(C(=O)O)cc3)SC2=S)c1`, the IC50 in series [1] is 5 µM.
As for `O=C(O)c1cccc(/C=C2\SC(=S)N(c3cccc(C(F)(F)F)c3)C2=O)c1`, in series [1], the IC50 worked out at 1.5 µM.
On the same count and under the same terms, then `O=C(O)c1cc(/C=C2\SC(=S)N(c3cccc(C(F)(F)F)c3)C2=O)ccc1O`, with 1.4 µM.
Regarding `O=C(O)c1ccc(Nc2nnc(-c3cccc(C(F)(F)F)c3)s2)cc1`, the outcome in series [1] was inactive.
Regarding `O=C1/C(=C/c2ccc(-c3nn[nH]n3)cc2)SC(=S)N1c1cccc(C(F)(F)F)c1`, the values for the Activity in series [2] and in series [3] were 87% and 73%, respectively.
For the compound `CCOC(=O)c1ccc(/C=C2\SC(=S)N(c3cccc(C(F)(F)F)c3)C2=O)cc1`, the result in series [1] was inactive.
On to `O=C1/C(=C/c2cc(O)c(O)c(O)c2)SC(=S)N1c1cccc(C(F)(F)F)c1`, for which, in series [1], the IC50 was determined as 11 µM.
Take `O=C(O)c1ccc(/C=C2\SC(=S)N(c3ccc(Cl)c(C(F)(F)F)c3)C2=O)cc1`: in series [1], the concentration for half-maximal inhibition (IC50) is 15 µM.
The same measure, in the same setting: next, `O=C(O)COc1cccc(/C=C2\SC(=S)N(c3cccc(C(F)(F)F)c3)C2=O)c1`: 30 µM.
Regarding `O=C(O)c1ccc(/C=C2\SC(=S)N(Cc3cccc(C(F)(F)F)c3)C2=O)cc1`, the outcome in series [1] was inactive.
Consider `O=C(O)c1cc(Nc2nc(-c3cccc(C(F)(F)F)c3)cs2)ccc1O`, for which the concentration for half-maximal inhibition (IC50) in series [1] worked out at 32 µM.
On to `O=C(O)c1cc(/C=C2\SC(=S)N(c3ccccc3C(F)(F)F)C2=O)ccc1O`, for which the IC50 in series [1] stood at 14 µM.
As to `O=C(O)c1ccccc1/C=C1\SC(=S)N(c2cccc(C(F)(F)F)c2)C1=O`, the IC50 in series [1] amounted to 15 µM.
Turning to `O=C(O)c1cccc(/C=C2\SC(=S)N(c3ccc(F)c(C(F)(F)F)c3)C2=O)c1`, in series [1], the IC50 was determined as 5 µM.
Take `O=C1/C(=C/c2cc(Br)c(O)c(Br)c2)SC(=S)N1c1cccc(C(F)(F)F)c1`: the IC50 in series [1] was 7 µM.
For `O=C1/C(=C/c2ccc(S(=O)(=O)O)cc2)SC(=S)N1c1cccc(C(F)(F)F)c1`, the IC50 in series [1] was determined as 29 µM.
As to `COc1ccc(/C=C2\SC(=S)N(c3cccc(C(F)(F)F)c3)C2=O)cc1`, the outcome in series [1] was inactive.
For `Cc1c(N2C(=O)/C(=C/c3ccc(C(=O)O)cc3)SC2=S)cccc1C(F)(F)F`, the results for the Activity in series [2] and in series [3] were 89% and 72%, respectively.
With `NCCNC(=O)c1ccc(/C=C2\SC(=S)N(c3cccc(C(F)(F)F)c3)C2=O)cc1`, the outcome in series [1] was inactive.
On to `NC(=O)c1ccc(/C=C2\SC(=S)N(c3cccc(C(F)(F)F)c3)C2=O)cc1`, for which the result in series [1] was inactive.
In the case of `O=C(O)c1ccc(/C=C2\SC(=O)N(c3cccc(C(F)(F)F)c3)C2=O)cc1`, the results for the Activity in series [2] and in series [3] were 93% and 91%, respectively.
Consider `O=C(O)c1ccc(/C=C2\SC(=S)N(c3ccc(C(F)(F)F)cc3)C2=O)cc1`, for which the half-maximal inhibitory concentration (IC50) in series [1] amounted to 15 µM.

The IC50 is the concentration that gives 50% inhibition.
